Measured values of several laboratories.
Protocols differ between the studies behind these lines.
Target: Serine/threonine-protein kinase NLK (NLK, Homo sapiens, UniProt Q9UBE8)
Sequence (Q9UBE8 1-527, as in one of the studies): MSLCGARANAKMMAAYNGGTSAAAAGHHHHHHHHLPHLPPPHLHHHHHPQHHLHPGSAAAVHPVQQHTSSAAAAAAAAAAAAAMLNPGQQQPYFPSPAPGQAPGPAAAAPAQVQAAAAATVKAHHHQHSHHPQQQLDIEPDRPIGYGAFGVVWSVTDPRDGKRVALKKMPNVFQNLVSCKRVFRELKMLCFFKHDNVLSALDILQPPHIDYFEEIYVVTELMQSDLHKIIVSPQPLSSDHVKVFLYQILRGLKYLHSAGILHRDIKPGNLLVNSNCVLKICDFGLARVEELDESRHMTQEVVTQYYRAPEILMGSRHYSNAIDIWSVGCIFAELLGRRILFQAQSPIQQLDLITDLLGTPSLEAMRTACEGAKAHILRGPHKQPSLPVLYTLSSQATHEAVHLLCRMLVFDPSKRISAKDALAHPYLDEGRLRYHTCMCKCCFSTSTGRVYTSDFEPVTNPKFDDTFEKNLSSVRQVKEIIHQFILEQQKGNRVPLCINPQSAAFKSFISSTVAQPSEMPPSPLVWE

| SMILES | observed | method | tested at | remaining binding |
| --- | --- | --- | --- | --- |
| CN(C)c1ncnc(-c2ccc3nc(Nc4cc(CN5CCN(C(=O)CC(F)(F)F)CC5)ccn4)[nH]c3c2)c1Cl | cell-free assay | competition with immobilised ligand | 1 µM | 88% |
| CN(CCCC(F)(F)F)c1nccc(-c2cnn3ncccc23)n1 | binding | – | 1 µM | 66% |
| Nc1ncc2c(n1)-c1c([nH]c3ccc(C#CC4CC4)cc13)CCCC2 | binding | competition with immobilised ligand | 1 µM | 85% |
| c1cnn2ncc(-c3ccnc(N4CCC45COC5)n3)c2c1 | binding | – | 1 µM | 87% |
| CNC(=O)[C@@H]1CC[C@@H](n2c(-c3ccc4cnccc4c3)nc3ccc(C(=O)NCc4cccc(C(N)=O)c4)cc32)C1 | binding | competition with immobilised ligand | 1 µM | 100% |
| O=C(NCc1ncc(C(F)(F)F)cc1Cl)c1ccc2c(c1)C1(CCS(=O)(=O)CC1)[C@@H](C1CC1)N2S(=O)(=O)c1ccc(F)cc1 | cell-free assay | competition with immobilised ligand | 1 µM | 89% |
| CN(c1nccc(-c2cnn3ncccc23)n1)C1CC1 | binding | – | 1 µM | 77% |
| Cc1c(C(=O)O)cc(-c2ccc(C3CCNCC3)cc2)c2ccc(-c3ccc(C(F)(F)F)cc3)cc12 | binding | competition with immobilised ligand | 1 µM | 100% |
| CN(C)c1nccc(-c2cnc3ncccn23)n1 | binding | – | 1 µM | 74% |
| c1cncc(-c2cccc(Nc3nccc(NC4CCCCC4)n3)c2)c1 | binding | competition with immobilised ligand | 10 µM | 67% |
| O=C(NCCCN1CCOCC1)c1ccc(Nc2nccc(-c3cc4ccccc4s3)n2)cc1 | binding | competition with immobilised ligand | 1 µM | 94% |
| O=C(Nc1ccc(Oc2ccc(F)cc2)cc1)N1CCc2ncccc2[C@H]1c1ccc(F)cc1 | cell-free assay | competition with immobilised ligand | 1 µM | 87% |
| O=C(c1ccc(Nc2nccc(-c3cc4ccccc4s3)n2)cc1)N1CCC(N2CCCC2)CC1 | binding | competition with immobilised ligand | 1 µM | 93% |
| C[C@@H]1CN(c2cc(-c3nn(C)c4ccc(OC5(C)CC5)cc34)ncn2)C[C@H](C)O1 | cell-free assay | competition with immobilised ligand | 1 µM | 96% |
| O=C(NCC1CCOCC1)c1n[nH]cc1NC(=O)c1c(F)cccc1F | binding | competition with immobilised ligand | 1 µM | 85% |
| O=C1CCc2cc(Nc3cc(OC4CCOCC4)c([N+](=O)[O-])cc3Cl)ccc2N1 | cell-free assay | competition with immobilised ligand | 1 µM | 100% |
| COc1ccnn2ncc(-c3ccnc(N(C)C)n3)c12 | binding | – | 1 µM | 87% |
| O=C(c1ccc(Nc2ncc(Cl)c(-c3ccc(Cl)s3)n2)cc1)N1CCC(N2CCCC2)CC1 | binding | competition with immobilised ligand | 1 µM | 98% |
| N[C@H]1CCN(c2nccc(-c3cnn4ncccc34)n2)C1 | binding | – | 1 µM | 76% |
| COc1cnc(Nc2cccc(S(N)(=O)=O)c2)nc1N1CCN(c2ccccc2)C(=O)C1 | binding | competition with immobilised ligand | 1 µM | 100% |
| C[C@@H]1CCN(c2nccc(-c3cnn4ncccc34)n2)C1 | binding | – | 1 µM | 70% |
| CS(=O)(=O)NCC[C@H](NC(=O)c1cncc2c1cnn2-c1ccc(F)cc1)c1ccnc(S(C)(=O)=O)c1 | cell-free assay | competition with immobilised ligand | 1 µM | 100% |
